Where two headings read alike, the source gives them in different places.
Legend:
adult S. mansoni [1] = experiment: Viability of adult S. mansoni worms in vitro, microscopic viability score; type: cell-based, Schistosoma mansoni; conditions: for IC50: Table 1, adult worms after 72 h; for adult (%) 0.1 μM: Table 1, 0.1 μM; for adult (%) 0.1 μM / adult (%) 1 μM: effect on adult worms after 72 h; for adult (%) 1 μM: Table 1, 1 μM
In short: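 Adult worms were picked from the hepatic portal and mesenteric veins of mice infected 49 days earlier with 100 cercariae. They were washed in PBS pH 7.4 and held in RPMI 1640 with 5% heat-inactivated FCS and antibiotics at 37 °C, 5% CO2. Worms were exposed to test compound for 72 h, with medium plus 1% DMSO as control. Motility, viability and morphology were scored daily by microscopy at 80×. IC50 used a 3-fold dilution series starting at 1 μM and was computed from the scores.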

S. mansoni [2] = experiment: In vivo study in mice harboring a chronic S. mansoni infection; conditions: single oral dose 10 mg/kg
In short: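 Female NMRI mice (3 weeks old, ca. 20–22 g) were infected subcutaneously with about 100 S. mansoni cercariae. At day 49 post-infection (adult infection), groups of four received a single oral 10 mg/kg dose of test compound; untreated mice served as controls. Mice were euthanised with CO2 21 days after treatment. Worms were picked, sexed and counted, and worm burden reduction was calculated.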

S. mansoni NTS = conditions: read-out: IC50 against NTS; cited from earlier work
adult S. mansoni [3] = conditions: read-out: IC50 against adult S. mansoni; cited from earlier work
S. mansoni [4] = conditions: cited from earlier work
S. mansoni [5] = conditions: cited from earlier work; remark: listed apart in the source

| SMILES | IC50 (adult S. mansoni [1]; Schistosoma mansoni, 72 h) | adult (%) 0.1 μM (adult S. mansoni [1]) | adult (%) 1 μM (adult S. mansoni [1]) | IC50 (adult S. mansoni [1]) | also measured |
| --- | --- | --- | --- | --- | --- |
| C[C@@H]1C[C@H](O)[C@]2(O)O[C@@H]3C[C@@]4(C=O)[C@@H](CC[C@@H]5[C@@H]4CC[C@]4(C)[C@@H](C6=CC(=O)OC6)CC[C@]54O)C[C@H]3O[C@@H]2O1 [5a, Calotropin] | 371 nM | 22.9% | 97% |  |  |
| C[C@@H]1C[C@@]2(NCCS2)[C@]2(O)O[C@@H]3C[C@@]4(C=O)[C@@H](CC[C@@H]5[C@@H]4CC[C@]4(C)[C@@H](C6=CC(=O)OC6)CC[C@]54O)C[C@H]3O[C@@H]2O1 [5aa, Voruscharin] |  | 31.3% | 98% | 137 nM |  |
| C[C@@H]1C[C@H](O)[C@]2(O)O[C@@H]3C[C@@]4(C)[C@@H](CC[C@@H]5[C@@H]4CC[C@]4(C)[C@@H](C6=CC(=O)OC6)CC[C@]54O)C[C@H]3O[C@@H]2O1 [5f, Gomphoside] |  | 24.4% | 94% | 196 nM |  |
| C[C@@H]1C[C@@]2(N=CCS2)[C@]2(O)O[C@@H]3C[C@@]4(C=O)[C@@H](CC[C@@H]5[C@@H]4CC[C@]4(C)[C@@H](C6=CC(=O)OC6)CC[C@]54O)C[C@H]3O[C@@H]2O1 [5z, Uscharin] | 76 nM | 51% | 100% |  | mean number of worms, MV (S. mansoni [2]): 27.7 ± 6.5; mean number of worms, females (S. mansoni [2]): 13.0 ± 4.6; mean number of worms, liver, alive (S. mansoni [2]): 0.7 ± 1.1; mean number of worms, liver, dead (S. mansoni [2]): 0 ± 0; mean number of worms, males (S. mansoni [2]): 15.3 ± 3.2; mean number of worms, total (S. mansoni [2]): 28.3 ± 7.5; total WBR (worm burden reduction) (S. mansoni [2]; chronic infection): 0% |
| O=C(C1CCCCC1)N1CC(=O)N2CCc3ccccc3C2C1 (centres unmarked) [praziquantel] |  |  |  |  | IC50 (S. mansoni NTS): 2200 nM; IC50 (adult S. mansoni [3]): 100 nM |
| CC(=O)S[C@@H]1CC2=CC(=O)CC[C@]2(C)[C@H]2CC[C@@]3(C)[C@@H](CC[C@@]34CCC(=O)O4)[C@H]12 [spironolactone] |  |  |  |  | in vivo activity (S. mansoni [4]): moderate; in vitro activity against S. mansoni (S. mansoni [5]): 7.2 µM |

Source: publication PMC7359852 (ACS Infectious Diseases, 2020)
